Source: ChEMBL document CHEMBL3751796, “Structure-Based Discovery of Novel Cyclophilin A Inhibitors for the Treatment of Hepatitis C Virus Infections” (J Med Chem, 2015)
Activity calls are given as the source filed them. The calls are words filed in the database; no cut-off is given here.

Legend:
[1] = molecular target: T1, Peptidyl-prolyl cis-trans isomerase A (Homo sapiens, UniProt P62937); experiment: Inhibition of recombinant GST-tagged Cyclophilin A (unknown origin) interaction with HCV GST-tagged NS5B at 2 to 4 uM by GST pulldown assay
[2] = molecular target: T1, Peptidyl-prolyl cis-trans isomerase A; experiment: Inhibition of human Cyclophilin A interaction with HCV genotype 1b Con1 NS5A in human Huh7.5 cells at 2 uM by co-immunoprecipitation assay; format: cell-based; conditions: Huh-7
[3] = molecular target: T1, Peptidyl-prolyl cis-trans isomerase A; experiment: Inhibition of human Cyclophilin A interaction with HCV genotype 1b Con1 NS5B in human Huh7.5 cells at 2 uM by co-immunoprecipitation assay; format: cell-based; conditions: Huh-7
[4] = molecular target: T1, Peptidyl-prolyl cis-trans isomerase A; experiment: Inhibition of human Cyclophilin A interaction with HCV genotype 1b Con1 NS5B in human Huh7.5 cells after 72 hrs by mammalian two-hybrid assay; format: cell-based; conditions: Huh-7
[5] = Cytotoxicity against mock-infected human Huh7.5 cells assessed as reduction in cell viability incubated for 5 hrs by MTT assay; format: cell-based, Huh-7; conditions: mock-infected Huh7.5 cells
Procedure, shortened: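 Mock-infected Huh7.5 cells run alongside the JFH1-Luc antiviral assay with 3-fold serial dilutions. Viability read by MTT assay to give CC50.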

[6] = Selectivity index, ratio of CC50 for mock-infected human Huh7.5 cells to EC50 for recombinant HCV genotype 2a JFH1; set-up: species or system Huh-7
Procedure, shortened: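 Huh7.5 cells infected with JFH1-Luc virus (MOI 0.004, 5 h, 37 °C) in the presence of 3-fold serial dilutions. EC50 came from Renilla luciferase on day 3. CC50 came from MTT viability of mock-infected Huh7.5 cells treated in parallel. SI = CC50/EC50.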

[7] = Cytotoxicity against BALB/c mouse splenocytes assessed as reduction in cell viability at 1 to 10 uM; format: cell-based; conditions: splenocyte
Mus musculus [8] = organism: Mus musculus; experiment: Activation of calcium-dependent calcineurin phosphatase activity in ionomycin-stimulated BALB/c mouse splenocytes assessed as nuclear translocation of NFAT1 at 5 uM preincubated for 20 hrs followed by ionomycin stimulation measured after 4 hrs by DAPI staining based confocal microscopy
Procedure, shortened: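 Splenocytes were pretreated 20 h, then stimulated with ionomycin 1 μg/mL for 4 h. Fixed in 3.7% formaldehyde, permeabilized with 0.5% Triton X-100, and incubated overnight at 4 °C with anti-NFAT1 (1:100, 3% BSA). Alexa 546 secondary 1:200 for 2 h, DAPI counterstain, then confocal imaging of NFAT1 localization.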

Mus musculus [9] = organism: Mus musculus; experiment: Activation of calcium-dependent calcineurin phosphatase activity in ionomycin-stimulated BALB/c mouse assessed as production of IL-2 at 1 to 10 uM after 24 hrs by ELISA
Procedure, shortened: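 Mouse spleen cells, 2 × 10^6/well, stimulated with ionomycin 1 μg/mL and treated with a dose series for 24 h at 37 °C. Media from triplicate wells pooled. IL-2 measured by ELISA and calculated from IL-2 standards.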

[10] = molecular target: T1, Peptidyl-prolyl cis-trans isomerase A; experiment: Inhibition of Cyclophilin A in human Huh7.5 cells infected with HCV assessed as reduction in viral RNA replication level at 0.5 to 4 uM by luciferase reporter gene assay; format: cell-based; conditions: Huh-7
Procedure, shortened: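 Huh7.5 cells infected with JFH1-Luc (Renilla luciferase reporter) virus at MOI 0.004 for 5 h at 37 °C, with or without test chemicals. Renilla luciferase activity was read from cell lysates on day 3 postinfection.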

Hepatitis C virus [11] = experiment: Antiviral activity against HCV genotype 1b Con1 infected in human Huh7.5 cells assessed as inhibition of NS5B expression at 2 uM by DAPI staining based confocal microscopy; format: functional, organism-based; conditions: Hepacivirus hominis, isolate Con1, Huh-7
Procedure, shortened: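 Con1b replicon cells treated at 2 μM. Stained with Alexa red anti-NS5A and Alexa green anti-NS5B antibodies plus DAPI, then imaged by confocal microscopy for colocalization. Images representative of at least three experiments.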

[12] = Cytotoxicity against HCV genotype 2a JFH1 infected human Huh7.5 cells expressing GFP-fused NS5A assessed as reduction in cell viability measured 72 hrs post infection by hoechst 33342 staining based confocal microscopy; set-up: species or system Huh-7
Hepatitis C virus [13] = experiment: Antiviral activity against HCV genotype 1b Con1 infected in human Huh7.5 cells assessed as stimulation of IRF9 mRNA expression at 2 uM incubated up to 96 hrs by qRT-PCR method; format: functional, organism-based; conditions: Hepacivirus hominis, isolate Con1, Huh-7, TDE = time-dependent effect
Procedure, shortened: (§1)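 mRNA measured by SYBR Green qRT-PCR using the 2^−ΔΔCT method, normalized to GAPDH and expressed as fold change vs controls.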

Hepatitis C virus [14] = experiment: Antiviral activity against HCV genotype 1b Con1 infected in human Huh7.5 cells assessed as stimulation of OAS1 mRNA expression at 2 uM incubated up to 96 hrs by qRT-PCR method; format: functional, organism-based; conditions: Hepacivirus hominis, isolate Con1, Huh-7, TDE = time-dependent effect; procedure, shortened: as §1
Hepatitis C virus [15] = experiment: Antiviral activity against HCV genotype 1b Con1 infected in human Huh7.5 cells assessed as stimulation of ISG15 mRNA expression at 2 uM incubated up to 96 hrs by qRT-PCR method; format: functional, organism-based; conditions: Hepacivirus hominis, isolate Con1, Huh-7, TDE = time-dependent effect; procedure, shortened: as §1
Hepatitis C virus [16] = experiment: Antiviral activity against HCV genotype 1b Con1 infected in human Huh7.5 cells assessed as stimulation of STAT1 expression at 2 uM incubated up to 96 hrs by Western blot analysis; format: functional, organism-based; conditions: Hepacivirus hominis, isolate Con1, Huh-7, TDE = time-dependent effect
Hepatitis C virus [17] = experiment: Antiviral activity against HCV genotype 1b Con1 infected in human Huh7.5 cells assessed as stimulation of OAS1 expression at 2 uM incubated up to 96 hrs by Western blot analysis; format: functional, organism-based; conditions: Hepacivirus hominis, isolate Con1, Huh-7, TDE = time-dependent effect
Hepatitis C virus [18] = experiment: Antiviral activity against HCV genotype 1b Con1 infected in human Huh7.5 cells assessed as reduction of IL-8 mRNA expression at 2 uM incubated up to 96 hrs by qRT-PCR method; format: functional, organism-based; conditions: Hepacivirus hominis, isolate Con1, Huh-7, TDE = time-dependent effect; procedure, shortened: as §1
[19] = Cytotoxicity against HCV infected human Huh7.5 cells assessed as cell death by MTT assay in presence of ribavirin; format: cell-based; conditions: huh-7
Hepatitis C virus [20] = experiment: Antiviral activity against HCV genotype 1b Con1 infected in human Huh7 cells xenografted in immunodeficient NOD/SCID mouse assessed as inhibition of HCV RNA level in liver at 50 mg/kg, ip up to 14 days by qRT-PCR method; format: functional, organism-based; conditions: Hepacivirus hominis, isolate Con1, Huh-7
Procedure, shortened: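 NOD/SCID mice engrafted intrasplenically with Huh7 HCV-Con1b replicon cells (1 × 10^6 in PBS). From week 6, 50 mg/kg given ip for 14 days, five mice per group. Liver HCV RNA measured by SYBR Green qRT-PCR, 2^−ΔΔCT method, normalized to GAPDH, fold change vs controls.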

Hepatitis C virus [21] = experiment: Antiviral activity against HCV genotype 1b Con1 infected in human Huh7 cells xenografted in immunodeficient NOD/SCID mouse assessed as inhibition of NS5B expression in liver at 50 mg/kg, ip up to 14 days by Western blot analysis; format: functional, organism-based; conditions: Hepacivirus hominis, isolate Con1, Huh-7
Hepatitis C virus [22] = experiment: Antiviral activity against HCV genotype 1b Con1 infected in human Huh7 cells xenografted in immunodeficient NOD/SCID mouse assessed as inhibition of NS5B expression in liver at 50 mg/kg, ip up to 14 days by DAPI staining based confocal microscopy; format: functional, organism-based; conditions: Hepacivirus hominis, isolate Con1, Huh-7
Mus musculus [23] = experiment: Nephrotoxicity in BALB/c mouse assessed as changes in serum creatinine level at 50 mg/kg, iv for 2 weeks; format: toxicity, organism-based; conditions: in vivo, 336 h
[24] = molecular target: Peptidyl-prolyl cis-trans isomerase B (Homo sapiens, UniProt P23284); experiment: Dissociation rate to Cyclophilin B (unknown origin) by surface plasmon resonance analysis
Sequence of Peptidyl-prolyl cis-trans isomerase B (P23284 whole entry): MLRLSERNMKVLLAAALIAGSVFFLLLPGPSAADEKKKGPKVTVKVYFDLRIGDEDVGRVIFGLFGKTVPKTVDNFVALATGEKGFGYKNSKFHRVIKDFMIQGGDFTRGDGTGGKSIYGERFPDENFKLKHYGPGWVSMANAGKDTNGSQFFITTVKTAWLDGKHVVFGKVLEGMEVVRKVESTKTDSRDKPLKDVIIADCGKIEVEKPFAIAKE

T1 sequence (P62937 whole entry, looked up): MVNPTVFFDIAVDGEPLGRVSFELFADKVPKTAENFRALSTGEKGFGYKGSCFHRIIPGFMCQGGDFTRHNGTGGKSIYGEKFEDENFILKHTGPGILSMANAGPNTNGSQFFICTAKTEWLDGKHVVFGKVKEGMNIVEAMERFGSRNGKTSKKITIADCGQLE

In the case of `COc1cc(C(C(=O)NC2CCCCC2)N(C(=O)Cc2c[nH]c3ccccc23)c2ccc(C(C)C)cc2)cc(OC)c1OC` (centres undefined), the inhibition [1] is reported as “Active”, the inhibition [2] is reported as “Active” and the inhibition [3] is reported as “Active”. For the same molecule, the inhibition [4] was “Active”, the CC50 at 5 h [5] was over 100 µM and the “Ratio CC50/EC50” value [6] was over 19.2. For the same molecule, the Activity [7] was “Non-toxic”, the Activity (Mus musculus [8]) was “Active” and the Activity (Mus musculus [9]) was “Active”. For the same molecule, the inhibition [10] was “Active”, the inhibition (Hepatitis C virus [11]) was “Active” and the CC50 at 72 h [12] was 22.3 µM. For the same molecule, the Activity (Hepatitis C virus [13]) was “tde”, the Activity (Hepatitis C virus [14]) was “tde” and the Activity (Hepatitis C virus [15]) was “tde”. The Activity (Hepatitis C virus [16]) was “tde”, the Activity (Hepatitis C virus [17]) was “tde” and the Activity (Hepatitis C virus [18]) was “tde”. The Activity [19] was “Non-toxic”, the inhibition (Hepatitis C virus [20]) was “Active” and the inhibition (Hepatitis C virus [21]) was “Active”. For the same molecule, the inhibition (Hepatitis C virus [22]) was “Active”, the Activity (Mus musculus [23]) was “Non-toxic” and the koff [24] was 8.25 ×10⁻⁴ /s.
